SENP1 FRET inh: human SENP1 catalytic domain inhibitors, primary screen, biochemical, FRET, uHTS; Sentrin-specific protease 1 (Homo sapiens), Q9P0U3; recombinant SENP1 catalytic domain, CyPet-SUMO1-YPet FRET cleavage; inhibition, % at 10 µM; hit rate 0.21% among 360,000;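 active = inhibition at least 30% at 10 µM, raw YFP signal under a set limit, fluorescence ratio 0.5 to 1.5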
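Test system: recombinant human SENP1 catalytic domain, His6-tagged / Medium: pH 8 Tris buffer with EDTA, NaCl, BME, BSA, NP40, catalase / Also added: SUMO1 FRET substrate flanked by Cypet and Ypet, 25 nM / Times: 50 min reaction at room temperature / Signal: FRET, CFP and YFP emission / Control set: no-enzyme low control and enzyme-plus-DMSO high control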
TPT1 inh: Candida albicans TPT1 enzyme inhibitors, primary screen, biochemical, fluorescence polarization; recombinant caTPT1, FP RNA substrate dephosphorylation; inhibition, % at 5 µM; hit rate 0.81% among 300,000;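 active = inhibition above the mean of all tested compounds plus 3 SD, set per screening campaign, cut at about 24% in these data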
CSN inh: inhibitors of CSN-mediated cullin deneddylation, primary screen, biochemical, fluorescence polarization, uHTS | Purified CSN, SCF-Nedd8-OG deneddylation | inhibition, % at 12.5 µM | hit rate 0.38% among 360,000;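 active = pattern-corrected inhibition above about 35%, with an unprinted fluorescence ratio check between 0.5 and 1.5, limit read from the data, passing the limit was not always enough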
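Assay system: purified human Csn5 enzyme expressed in HEK293T cells; Input: 0.24 nM Csn5 enzyme, final concentration; Reagent: 10 nM SCFSkp2-Nedd8OG; Compound dosing: 12.5 µM single point; Times: reaction 90 min, room temperature; Technique: fluorescence polarization readout.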
HNF4A DNA FP: change in binding of human HNF4A to DNA, primary screen, biochemical, fluorescence polarization, FITC-DNA. Hepatocyte nuclear factor 4-alpha (Homo sapiens), P41235. 1 h. activity change, % at 10 µM. hit rate 0.3% among 360,000; in the data active = activity change above about 30%, passing the limit was not always enough
Rpn11 block: Rpn11 (PSMD14) deubiquitinase inhibitors, primary screen, biochemical, fluorescence polarization, uHTS; AID 588493, 2011; 26S proteasome non-ATPase regulatory subunit 14 (Homo sapiens), O00487; hit rate 0.59% among 360,000; inhibition, % at 20 µM; human 26S proteasome, Ub4-pepOG fluorescence polarization; 20S core pre-blocked with epoxomicin;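 active = inhibition at 20 µM, scaled to each plate's controls, above about 33%, limit read from the data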
ATG4B inh: ATG4B protease inhibitors, primary screen, biochemical, fluorescence, uHTS. Cysteine protease ATG4B (Homo sapiens), Q9Y4P1. ATG4B cleavage of LC3-PLA2, NBD-HPC fluorescence, 1 h. inhibition, % at 8.33 µM. hit rate 0.51% among 340,000
Rpn11 inh conf: Rpn11 (PSMD14) deubiquitinase inhibitors, confirmation, biochemical, fluorescence polarization, single concentration; hit rate 29% among 1,900; purified human 26S proteasome, Ub4-pepOG fluorescence polarization; proteasome pretreated with epoxomicin; inhibition, % at 20 µM; shares compounds with Rpn11 block; AID 602318, 2012
MMP-2 inh: MMP-2 enzyme inhibition, confirmation, counter-screen for RPN11 inhibitor project, biochemical, fluorescence, single concentration; shares compounds with Rpn11 block; recombinant MMP-2, FRET peptide cleavage fluorescence; inhibition, % at 20 µM; hit rate 4% among 1,900; AID 602330, 2012;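 note: human MMP-2 activated beforehand with APMA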
Thrombin FP: bovine thrombin protease inhibition, confirmation, counter-screen for Rpn11 inhibitor project, biochemical, fluorescence polarization, single concentration. hit rate 13% among 1,900. inhibition, % at 20 µM. bovine thrombin cleavage of Ub4-pepOG. shares compounds with Rpn11 block. AID 602333, 2012;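 active = mean inhibition at least 40% at 20 µM, or signal 3 deviations below plate average, so some actives read negative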
Target sequence (P00735 whole entry, looked up): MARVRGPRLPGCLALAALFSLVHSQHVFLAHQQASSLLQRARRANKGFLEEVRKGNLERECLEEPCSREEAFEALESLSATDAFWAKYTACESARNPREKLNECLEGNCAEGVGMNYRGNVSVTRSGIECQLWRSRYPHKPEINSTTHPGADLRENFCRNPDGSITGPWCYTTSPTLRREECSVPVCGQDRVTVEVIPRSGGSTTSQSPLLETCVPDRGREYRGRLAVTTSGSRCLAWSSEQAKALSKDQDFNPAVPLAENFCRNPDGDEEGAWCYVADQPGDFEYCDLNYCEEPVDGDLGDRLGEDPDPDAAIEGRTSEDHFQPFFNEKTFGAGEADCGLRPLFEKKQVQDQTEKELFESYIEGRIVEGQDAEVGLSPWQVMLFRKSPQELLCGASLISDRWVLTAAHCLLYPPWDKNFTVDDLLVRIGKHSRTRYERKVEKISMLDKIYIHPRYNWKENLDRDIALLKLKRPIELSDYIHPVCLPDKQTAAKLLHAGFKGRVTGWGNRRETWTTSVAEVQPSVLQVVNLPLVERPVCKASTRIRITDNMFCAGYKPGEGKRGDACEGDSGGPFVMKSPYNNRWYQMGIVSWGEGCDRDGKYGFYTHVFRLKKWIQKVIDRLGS
Hits are given with their value; - = inactive; . = no result shown; + = active, no number. This is a sample that favours compounds with a hit; in the whole collection about 2% have one here. Cut-off read from the data, not from the text of the source, unless noted: active = inhibition above about 40%; inactive = the rest.

SMILES | SENP1 FRET inh | TPT1 inh | CSN inh | HNF4A DNA FP | Rpn11 block | ATG4B inh | Rpn11 inh conf | MMP-2 inh | Thrombin FP
Cc1ccc(C(=O)N2Cc3ccccc3CC2C(=O)O)cc1 (stereo not given) | - | - | - | - | - | - | . | . | .
O=C(O)CC/C(=C\c1cc([N+](=O)[O-])ccc1Cl)c1nc2ccccc2s1 | - | - | - | - | - | - | . | . | .
C=CCn1c(SCC(=O)Nc2ccc(-c3nc4ccc(C)cc4s3)cc2)nnc1-c1ccncc1 | - | - | - | - | 60 | - | - | - | -
Cc1ccc(NC(=O)COC(=O)c2ccc(S(=O)(=O)NCc3ccco3)cc2)cc1 | - | . | - | - | - | - | . | . | .
CC(C)(C)c1ccc(C(=O)Nc2ccc(S(N)(=O)=O)cc2)cc1 | - | - | - | - | - | - | . | . | .
COc1ccc2nc(N3C(=O)/C(=C/c4ccc(Cl)cc4)NC3=S)sc2c1 | 33.1 | . | - | - | 77.4 | - | 56.0 | - | -
Cc1cc(C)nc(NS(=O)(=O)c2ccc(NC(=O)C3COc4ccccc4O3)cc2)n1 (stereo not given) | - | - | - | - | - | - | . | . | .
COc1ccc2c(c1)C1=NN(/C(C)=C/C(C)=O)C(c3cccc(F)c3)C1CC2 (stereo not given) | - | - | - | - | 59 | - | - | - | -
CCC1(CC)NC(=O)N(CC(=O)OCC(=O)Nc2sccc2C#N)C1=O | - | - | - | - | - | - | . | . | .
O=c1cccccc1NN=C1CCCCC1 | - | - | - | - | - | - | . | . | .
CSc1cccc(NC(=O)C(=O)NCc2ccccc2)c1 | - | - | - | - | - | - | . | . | .
CC(=NO)c1ccc2c(c1)Cc1cc([N+](=O)[O-])ccc1-2 | - | . | - | - | - | - | . | . | .
CC(=O)Nc1sc(C)c(C)c1C(=O)OCCOc1ccccc1 | - | - | - | - | 34 | - | - | - | -
CCOC(=O)C(=CN=C(N)Nc1nc2ccccc2o1)C(=O)OCC | - | - | - | - | - | - | . | . | .
CCC(=O)N1CCC1(C)C(=O)NCc1ccccc1SC (stereo not given) | - | . | - | - | - | . | . | . | .
O=C(Nc1ccc(-c2nc3cc(Cl)ccc3c(=O)o2)cc1)c1ccco1 | - | - | - | - | 50 | - | - | - | -
COCCn1cc(C(=O)c2cc(Br)ccc2O)cc(C#N)c1=O | - | - | - | - | 94.0 | - | - | - | -
COc1ccc(C(=O)Nc2cccc(C(=O)Nc3cc(C)ccn3)c2)cc1 | - | . | - | - | - | - | . | . | .
O=C(/C=C/c1ccc(Br)cc1)c1ccc(NC(=O)c2ccco2)cc1 | - | - | - | - | 55 | - | - | - | -
COc1ccc(/C=C(\NC(=O)c2ccc(C)cc2)C(=O)NCCCn2ccnc2)cc1 | - | - | - | - | - | - | . | . | .
NS(=O)(=O)c1ccc(NC(=O)Nc2ccccc2)cc1 | - | - | - | - | 41 | - | - | - | -
CCN(CC)c1ccc(C=C2C(=O)OC(c3ccccc3)OC2=O)cc1 (stereo not given) | - | - | - | - | 77 | - | 77 | - | 76
CSc1ccccc1OCc1cc(C(=O)NCC(C)Oc2cccnc2)no1 (stereo not given) | - | . | - | - | - | . | . | . | .
COc1ccc([C@H]2CC(=O)C=C(c3cccc(OC)c3OC)C2)cc1OC | - | . | - | - | - | - | . | . | .
Cc1ccc2[nH]c(O)c(N=Nc3ccccc3C)c2c1 | - | - | - | - | 54.0 | - | 64.5 | - | -
SMILES | SENP1 FRET inh | TPT1 inh | CSN inh | HNF4A DNA FP | Rpn11 block | ATG4B inh | Rpn11 inh conf | MMP-2 inh | Thrombin FP
CCc1ccc(OCC(=O)Nc2ccc(-c3nc4ccccc4o3)c(O)c2)cc1 | - | - | - | - | 128 | - | - | - | -
Cc1ccc(SSc2cc(C)ccc2N)c(N)c1 | - | - | - | - | - | - | . | . | .
Cn1c(=O)c2c(nc(NN=C3CCCC3)n2C)n(C)c1=O | - | - | - | - | - | - | . | . | .
CN(CC(=O)Nc1c(Cl)cccc1Cl)C(=O)CCC(=O)c1ccccc1 | - | . | - | - | - | - | . | . | .
COc1cccc(-c2csc3nnc(SCC(=O)c4ccc(NC(C)=O)cc4)n23)c1 | - | - | - | - | 40 | - | - | - | -
Cc1cc(OC(=O)c2ccc(Cl)cc2Cl)nc(C)n1 | - | - | - | - | + | - | - | - | -
Cc1ccccc1N1CCN(C2CCCN(C(=O)CCc3c(C)noc3C)C2)CC1 (stereo not given) | - | - | - | - | - | - | . | . | .
CCN(CC)C(=O)CSc1nc(-c2ccco2)cc(C(F)(F)F)c1C#N | - | - | - | - | - | - | . | . | .
O=c1c2ccccc2c(C=NCc2ccccn2)c(O)n1-c1ccccc1 | - | - | - | - | 49 | - | - | - | -
Cc1ccc(Cl)cc1NC(=O)c1cnn2c1NC(c1ccco1)CC2C(F)(F)F (stereo not given) | - | - | - | - | 40 | - | - | - | -
CC1(C(=O)NS(=O)(=O)c2cccc(OC(F)F)c2)CCN1C(=O)Cc1ccccc1 (stereo not given) | - | . | - | - | - | . | . | . | .
Cc1ccc(-c2csc(Nc3ccc(S(N)(=O)=O)cc3)n2)o1 | - | - | - | - | 46.4 | - | - | - | -
CCCSc1nnc(CN2CCOCC2)n1C | - | - | - | - | 122 | - | - | - | -
Cc1ccc(/C=C2\SC(=S)N(C3CCS(=O)(=O)C3)C2=O)o1 (stereo not given) | - | - | - | - | 51 | - | - | - | -
C/C(=N\Nc1ccc(C#N)cc1[N+](=O)[O-])c1ccc(C)o1 | - | - | - | - | 64 | - | - | - | -
COc1cc2c(cc1OC)CN(C(=O)c1cc(C3CC3)nn1-c1ccccc1)CC2 | - | . | - | - | - | - | . | . | .

Screening data deposited in PubChem BioAssay by several laboratories.
